Measurements taken from ChEMBL document CHEMBL1141574, “A comparison of chloroambucil- and xylene-containing polyamines leads to improved ligands for accessing the polyamine transport system” (J Med Chem, 2008).

Assays:
[1] = system: CHO-MG; test: Cytotoxicity against PAT deficient CHO-MG cells after 48 hrs; type: cell-based; settings: Cricetulus griseus
Outline: (§1)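 CHO and CHO-MG grown in RPMI with 10% FCS, glutamine, penicillin/streptomycin and 2 mM aminoguanidine; CHO-MG medium also has L-proline (2 µg/mL); 37 °C, 5% CO2. Cells plated at 1 × 10⁴ cells/mL and drug added after overnight incubation. After 48 h exposure, growth read as MTT formazan absorbance at 540 nm. IC50 is the concentration giving 50% reduction in relative growth; ratio is CHO-MG IC50 over CHO IC50.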

[2] = system: CHO; test: Cytotoxicity against PAT active CHO cells after 48 hrs; type: cell-based; settings: Cricetulus griseus; outline: as §1
[3] = Inhibition of [3H]spermidine uptake at PAT in mouse L1210 cells; type: cell-based
[4] = system: polyamine transporter (PAT); test: Ratio of IC50 for PAT deficient CHO-MG cells to IC50 for PAT active CHO cells; type: cell-based, Cricetulus griseus; settings: chinese hamster, PAT-deficient CHO-MG cells and PAT-active CHO cells; read-out: Ratio IC50; outline: as §1
[5] = system: L1210; test: Cytotoxicity against mouse L1210 cells after 24 hrs in presence of spermidine; type: functional, cell-based; settings: L1210, 24 h
[6] = system: L1210; test: Cytotoxicity against mouse L1210 cells after 48 hrs; type: functional, cell-based; settings: L1210, 48 h
Outline: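 L1210 cells in early to mid log phase, viability checked by trypan blue, grown in RPMI with 10% FCS, glutamine, antibiotics and 2 mM aminoguanidine at 37 °C, 5% CO2. Seeded at 6 × 10⁴ cells/mL with drug added at seeding. After 48 h exposure, growth read as MTT formazan at 540 nm. IC50 is the concentration reducing relative growth by 50%.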

[7] = system: FL5.12; test: Induction of apoptosis in 2 ng/ml IL3-induced mouse FL5.12A cells at 10 uM; type: functional
Outline: (§2)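 FL5.12A pro-B cells in RPMI1640 with 10% heat-inactivated FCS, antibiotics and IL-3 (2, 0.1 or 0 ng/mL) at 37 °C, 5% CO2. Preincubated 24 h at 5 × 10⁶ cells/well, then given 10 µM compound with aminoguanidine for 24 h. Result is % annexin-positive cells; run in triplicate.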

[8] = system: FL5.12; test: Induction of apoptosis in mouse FL5.12A cells treated after DMSO shock at 10 uM in presence of spermidine; type: functional
Outline: (§3)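 FL5.12A cells held 24 h at 2, 0.1 or 0 ng/mL IL-3 (5 × 10⁶ cells/well), treated overnight with or without spermidine (100 µM), then washed and exposed to 10% DMSO for 2 min. Washed twice in Hank's medium and incubated 2 h at 37 °C. Apoptosis read as % annexin-V-FITC-positive cells; run in duplicate.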

[9] = Induction of apoptosis in 0.1 ng/ml IL3-induced mouse FL5.12A cells at 10 uM after DMSO shock; type: functional
Outline: (§4)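 FL5.12A pro-B cells in RPMI1640 with 10% heat-inactivated FCS and 1 mM aminoguanidine, 37 °C, 5% CO2. Preincubated 24 h with IL-3 at the stated level (5 × 10⁶ cells/well), then dosed overnight without spermidine. Washed, shocked 2 min in 10% DMSO, washed twice with Hank's, and held 2 h at 37 °C.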

[10] = Induction of apoptosis in 2 ng/ml IL3-induced mouse FL5.12A cells at 10 uM after DMSO shock; type: functional; outline: as §4
[11] = system: FL5.12; test: Induction of apoptosis in mouse FL5.12A cells at 10 uM after DMSO shock; type: functional; outline: as §3
[12] = system: FL5.12; test: Induction of apoptosis in 0.1 ng/ml IL3-induced mouse FL5.12A cells at 10 uM; type: functional; outline: as §2
[13] = system: L1210; test: Cytotoxicity against mouse L1210 cells in presence of ODC inhibitor difluoromethylornithine; type: functional, cell-based
[14] = Induction of apoptosis in 2 ng/ml IL3-induced mouse FL5.12A cells treated after DMSO shock at 10 uM in presence of spermidine; type: functional
Outline: (§5)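 FL5.12A pro-B cells in RPMI1640 with 10% heat-inactivated FCS and 1 mM aminoguanidine, 37 °C, 5% CO2. Preincubated 24 h at the stated IL-3 level (5 × 10⁶ cells/well), then dosed overnight with spermidine 100 µM. Washed, shocked 2 min in 10% DMSO, washed twice in Hank's, and held 2 h at 37 °C.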

[15] = system: FL5.12; test: Induction of apoptosis in mouse FL5.12A cells at 10 uM; type: functional; outline: as §2
[16] = Induction of apoptosis in 0.1 ng/ml IL3-induced mouse FL5.12A cells treated after DMSO shock at 10 uM in presence of spermidine; type: functional; outline: as §5
[17] = system: FL5.12; test: Induction of apoptosis in 2 ng/ml IL3-induced mouse FL5.12A cells at 10 uM in presence of spermidine; type: functional
Outline: (§6)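 FL5.12A cells held 24 h at 2, 0.1 or 0 ng/mL IL-3 (5 × 10⁶ cells/well), then treated with compound overnight with or without spermidine (100 µM). Apoptosis read as % annexin-V-FITC-positive cells by flow cytometry; run in duplicate.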

[18] = system: FL5.12; test: Induction of apoptosis in 0.1 ng/ml IL3-induced mouse FL5.12A cells at 10 uM in presence of spermidine; type: functional; outline: as §6
[19] = system: FL5.12; test: Induction of apoptosis in mouse FL5.12A cells at 10 uM in presence of spermidine; type: functional; outline: as §6
[20] = Chemical stability in phosphate buffer assessed as degraded compound after 48 hrs; type: physicochemical; settings: read-out: Activity
Outline: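 NMR in phosphate buffer, pD 7.4, in D2O; sample held 48 h at 37 °C, then the fraction of conjugate degraded was read.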

[21] = system: L1210; test: Cytotoxicity against mouse L1210 cells after 24 hrs in presence of 100 uM spermidine; type: functional, cell-based; settings: L1210, 24 h

SMILES	IC50 [1]	IC50 [2]	Ki [3]	selectivity ratio [4]	IC50 [5]	IC50 [6]	Activity [7]	Activity [12]	IC50 [13]	Activity [15]	further results
NCCCNCCCCNCc1ccc(N(CCCl)CCCl)cc1	> 100 µM	> 100 µM	12.4 µM	1	8.13 µM	8.14 µM					
Cl.NCCCCNCCCCNCc1c2ccccc2c(CNCCCCNCCCCN)c2ccccc12	> 100 µM	0.045 µM	0.39 µM	> 2220	5.52 µM	0.78 µM	5.56%	6.07%	0.22 µM	8.64%	Activity [8]: 16.69%; Activity [9]: 56.7%; Activity [10]: 44.7%; Activity [11]: 67.53%; Activity [14]: 12.9%; Activity [16]: 10.2%
O=C(O)CCCc1ccc(N(CCCl)CCCl)cc1 [CHLORAMBUCIL]	111 µM	84.5 µM	> 150 µM	1.32		14.1 µM					
NCCCCNCCCNCc1ccc(N(CCCl)CCCl)cc1	> 100 µM	> 100 µM	2.66 µM	1	7.83 µM	6.53 µM					
NCCCCNCCCCNCc1ccccc1	> 1000 µM		4.5 µM			36.3 µM					
NCCCCNCCCCNCc1ccc(CNCCCCNCCCCN)c2ccccc12	> 100 µM	0.12 µM	0.17 µM	> 833	6.42 µM	0.25 µM					
NCCCCNCCCN [SPERMIDINE]							5.52%	6.07%		58.16%	
Cl.NCCCCNCCCCNCc1c2ccccc2cc2ccccc12			1.8 µM	148	0.83 µM		67.71%	80.41%	0.09 µM	>95%	Activity [17]: 37.3%; Activity [18]: 33.87%; Activity [19]: 46.2%
NCCCCNCCCCNCc1ccc(N(CCCl)CCCl)cc1	> 100 µM	> 100 µM	5.97 µM	1	31.1 µM	35.4 µM					degraded at 48 h [20]: 89%
N=C(N)NN [PIMAGEDINE]							5.17%	3.72%		79.69%	
Cl.Cl.NCCCCNCc1c2ccccc2cc2ccccc12		7.7 µM	32.2 µM	1			>95%	>95%	9.78 µM	>95%	IC50 [21]: 6.96 µM; Activity [17]: 47.28%; Activity [18]: 35.59%; Activity [19]: 35.32%
NCCCCNCCCCNCc1cccc2ccccc12		0.6 µM	3.8 µM	> 164					0.43 µM		
NCCCCNCCCCNCc1ccc(CNCCCCNCCCCN)cc1	50.2 µM	0.074 µM	0.52 µM	677	6.89 µM	0.16 µM			0.36 µM		
